Measured values as given in ChEMBL document CHEMBL4130549, “Synthesis and bioactivities study of new antibacterial peptide mimics: The dialkyl cationic amphiphiles” (Eur J Med Chem, 2018).
Activity calls are given as the source filed them. No cut-off for these calls is given here.

Assays:
Escherichia coli [1] = assay: Ratio of MIC for Escherichia coli ATCC 25922 after 20 serial passages to MIC for Escherichia coli ATCC 25922; format: functional, organism-based
How it was run: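 Sub-MIC serial passaging: after an initial broth microdilution MIC, cells grown at MIC/2 were transferred into a new MIC assay after each 24 h incubation, for 20 passages. MIC was plotted against days to follow resistance development. Passaging controls were norfloxacin for S. aureus and colistin for E. coli.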

Staphylococcus aureus [2] = assay: Antibacterial activity against Staphylococcus aureus ATCC 29213 after 16 to 20 hrs by broth microdilution method; format: functional
How it was run: (§1)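 CLSI broth microdilution in cation-adjusted Mueller-Hinton broth. A 4-6 h culture was diluted to about 10⁶ CFU/mL and mixed 1:1 with twofold compound dilutions (256–0.5 µg/mL before mixing) prepared from aqueous stocks. Plates were incubated at 37 °C for 16-20 h. Each concentration was tested in duplicate, and the experiment was repeated at least twice.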

Enterococcus faecalis = assay: Antibacterial activity against Enterococcus faecalis after 16 to 20 hrs by broth microdilution method; format: functional
How it was run: (§2)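 Broth microdilution per CLSI in cation-adjusted Mueller-Hinton broth; 4-6 h cultures (~10⁸ CFU/mL) diluted to ~10⁶ CFU/mL and mixed 1:1 with twofold dilutions of water-dissolved compound (256 to 0.5 µg/mL). Incubated 16-20 h at 37 °C; MIC read visually. Each concentration run in duplicate, whole experiment repeated at least twice. MRSA, KPC and NDM-1 strains were clinical isolates.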

Escherichia coli [3] = assay: Antibacterial activity against Escherichia coli ATCC 25922 after 16 to 20 hrs by broth microdilution method; format: functional; how it was run: as §2
Salmonella enterica = assay: Antibacterial activity against Salmonella enterica after 16 to 20 hrs by broth microdilution method; format: functional; how it was run: as §2
Staphylococcus aureus [4] = assay: Antibacterial activity against methicillin-resistant Staphylococcus aureus after 16 to 20 hrs by broth microdilution method; format: functional; how it was run: as §1
Klebsiella pneumoniae [5] = assay: Antibacterial activity against carbapenemase-producing Klebsiella pneumoniae after 16 to 20 hrs by broth microdilution method; format: functional; how it was run: as §2
Enterobacteriaceae [6] = assay: Antibacterial activity against NDM-1-producing Enterobacteriaceae after 16 to 20 hrs by broth microdilution method; format: functional; how it was run: as §2
[7] = Hemolytic activity in sheep RBC after 1 hr; format: ADME, cell-based, Ovis aries, Erythrocyte; settings: sheep red blood cells (erythrocytes)
How it was run: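 Sheep RBCs suspended at 5% in PBS; 150 µL added to 50 µL compound dilutions (5120 to 10 µg/mL series). Incubated 1 h at 37 °C, then centrifuged; supernatant absorbance read at 540 nm. Lysis (%) = (A−A0)/(Atotal−A0)×100, with untreated 5% RBC as A0 and 0.1% Triton X-100 as total.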

Staphylococcus aureus [8] = assay: Antibacterial activity against methicillin-resistant Staphylococcus aureus isolate M1 after 16 to 20 hrs by broth microdilution method; format: functional; how it was run: as §1
Staphylococcus aureus [9] = assay: Antibacterial activity against methicillin-resistant Staphylococcus aureus isolate M2 after 16 to 20 hrs by broth microdilution method; format: functional; how it was run: as §1
Staphylococcus aureus [10] = assay: Antibacterial activity against methicillin-resistant Staphylococcus aureus isolate M3 after 16 to 20 hrs by broth microdilution method; format: functional; how it was run: as §1
Staphylococcus aureus [11] = assay: Antibacterial activity against methicillin-resistant Staphylococcus aureus isolate M4 after 16 to 20 hrs by broth microdilution method; format: functional; how it was run: as §1
Staphylococcus aureus [12] = assay: Antibacterial activity against methicillin-resistant Staphylococcus aureus isolate M5 after 16 to 20 hrs by broth microdilution method; format: functional; how it was run: as §1
Staphylococcus aureus [13] = assay: Antibacterial activity against methicillin-resistant Staphylococcus aureus isolate M6 after 16 to 20 hrs by broth microdilution method; format: functional; how it was run: as §1
Staphylococcus aureus [14] = assay: Antibacterial activity against methicillin-resistant Staphylococcus aureus isolate M7 after 16 to 20 hrs by broth microdilution method; format: functional; how it was run: as §1
Staphylococcus aureus [15] = assay: Antibacterial activity against methicillin-resistant Staphylococcus aureus isolate M8 after 16 to 20 hrs by broth microdilution method; format: functional; how it was run: as §1
Staphylococcus aureus [16] = assay: Antibacterial activity against methicillin-resistant Staphylococcus aureus isolate M9 after 16 to 20 hrs by broth microdilution method; format: functional; how it was run: as §1
Staphylococcus aureus [17] = assay: Antibacterial activity against methicillin-resistant Staphylococcus aureus isolate M10 after 16 to 20 hrs by broth microdilution method; format: functional; how it was run: as §1
Klebsiella pneumoniae [18] = assay: Antibacterial activity against carbapenemase-producing Klebsiella pneumoniae isolate K1 after 16 to 20 hrs by broth microdilution method; format: functional; how it was run: as §2
Klebsiella pneumoniae [19] = assay: Antibacterial activity against carbapenemase-producing Klebsiella pneumoniae isolate K2 after 16 to 20 hrs by broth microdilution method; format: functional; how it was run: as §2
Klebsiella pneumoniae [20] = assay: Antibacterial activity against carbapenemase-producing Klebsiella pneumoniae isolate K3 after 16 to 20 hrs by broth microdilution method; format: functional; how it was run: as §2
Klebsiella pneumoniae [21] = assay: Antibacterial activity against carbapenemase-producing Klebsiella pneumoniae isolate K4 after 16 to 20 hrs by broth microdilution method; format: functional; how it was run: as §2
Klebsiella pneumoniae [22] = assay: Antibacterial activity against carbapenemase-producing Klebsiella pneumoniae isolate K5 after 16 to 20 hrs by broth microdilution method; format: functional; how it was run: as §2
Klebsiella pneumoniae [23] = assay: Antibacterial activity against carbapenemase-producing Klebsiella pneumoniae isolate K6 after 16 to 20 hrs by broth microdilution method; format: functional; how it was run: as §2
Klebsiella pneumoniae [24] = assay: Antibacterial activity against carbapenemase-producing Klebsiella pneumoniae isolate K7 after 16 to 20 hrs by broth microdilution method; format: functional; how it was run: as §2
Klebsiella pneumoniae [25] = assay: Antibacterial activity against carbapenemase-producing Klebsiella pneumoniae isolate K8 after 16 to 20 hrs by broth microdilution method; format: functional; how it was run: as §2
Klebsiella pneumoniae [26] = assay: Antibacterial activity against carbapenemase-producing Klebsiella pneumoniae isolate K9 after 16 to 20 hrs by broth microdilution method; format: functional; how it was run: as §2
Klebsiella pneumoniae [27] = assay: Antibacterial activity against carbapenemase-producing Klebsiella pneumoniae isolate K10 after 16 to 20 hrs by broth microdilution method; format: functional; how it was run: as §2
Enterobacteriaceae [28] = assay: Antibacterial activity against NDM-1-producing Enterobacteriaceae isolate N1 after 16 to 20 hrs by broth microdilution method; format: functional; how it was run: as §2
Enterobacteriaceae [29] = assay: Antibacterial activity against NDM-1-producing Enterobacteriaceae isolate N2 after 16 to 20 hrs by broth microdilution method; format: functional; how it was run: as §2
Enterobacteriaceae [30] = assay: Antibacterial activity against NDM-1-producing Enterobacteriaceae isolate N3 after 16 to 20 hrs by broth microdilution method; format: functional; how it was run: as §2
Enterobacteriaceae [31] = assay: Antibacterial activity against NDM-1-producing Enterobacteriaceae isolate N4 after 16 to 20 hrs by broth microdilution method; format: functional; how it was run: as §2
Enterobacteriaceae [32] = assay: Antibacterial activity against NDM-1-producing Enterobacteriaceae isolate N5 after 16 to 20 hrs by broth microdilution method; format: functional; how it was run: as §2
Enterobacteriaceae [33] = assay: Antibacterial activity against NDM-1-producing Enterobacteriaceae isolate N6 after 16 to 20 hrs by broth microdilution method; format: functional; how it was run: as §2
Enterobacteriaceae [34] = assay: Antibacterial activity against NDM-1-producing Enterobacteriaceae isolate N7 after 16 to 20 hrs by broth microdilution method; format: functional; how it was run: as §2
Enterobacteriaceae [35] = assay: Antibacterial activity against NDM-1-producing Enterobacteriaceae isolate N8 after 16 to 20 hrs by broth microdilution method; format: functional; how it was run: as §2
Enterobacteriaceae [36] = assay: Antibacterial activity against NDM-1-producing Enterobacteriaceae isolate N9 after 16 to 20 hrs by broth microdilution method; format: functional; how it was run: as §2
Enterobacteriaceae [37] = assay: Antibacterial activity against NDM-1-producing Enterobacteriaceae isolate N10 after 16 to 20 hrs by broth microdilution method; format: functional; how it was run: as §2
Staphylococcus aureus [38] = assay: Induction of cytoplasmic membrane depolarization in Staphylococcus aureus ATCC 29213 at 20 ug/ml measured every 2 mins for 12 mins by diSC35 staining based fluorescence assay; format: functional, organism-based
How it was run: (§3)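 Mid-log cells (4–6 h) pelleted, washed and resuspended (~10^8 CFU/mL) in PBS for S. aureus, or in 5 mM HEPES, 5 mM glucose and 100 mM KCl (1:1:1) for E. coli. Preloaded with diSC35 (10 µM, 50 µL), 30 min for S. aureus and 40 min plus EDTA (200 µM, 50 µL) for E. coli. Baseline read 8 min (ex 622/em 670 nm), then compound added to 20 µg/mL final and read every 2 min for 12 min. Water control.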

Escherichia coli [39] = assay: Induction of cytoplasmic membrane depolarization in Escherichia coli ATCC 25922 at 20 ug/ml measured every 2 mins for 12 mins by diSC35 staining based fluorescence assay; format: functional, organism-based; how it was run: as §3
Staphylococcus aureus [40] = assay: Induction of inner membrane permeabilization in Staphylococcus aureus ATCC 29213 at 20 ug/ml measured every 2 mins for 12 mins by propidium iodide staining based fluorescence assay; format: functional, organism-based
How it was run: (§4)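 Mid-log cells (~10^8 CFU/mL) pre-incubated with propidium iodide (10 µM, 50 µL), 30 min for S. aureus and 40 min for E. coli. Fluorescence (ex 535/em 617 nm) read for 8 min, then compound added to 20 µg/mL final and monitored every 2 min for 12 min. Water-treated control.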

Escherichia coli [41] = assay: Induction of inner membrane permeabilization in Escherichia coli ATCC 25922 at 20 ug/ml measured every 2 mins for 12 mins by propidium iodide staining based fluorescence assay; format: functional, organism-based; how it was run: as §4
Escherichia coli [42] = assay: Induction of outer membrane permeabilization in Escherichia coli ATCC 25922 at 20 ug/ml measured every 2 mins for 12 mins by NPN staining based fluorescence assay; format: functional, organism-based
How it was run: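 Mid-log E. coli (~10^8 CFU/mL) in black plates pre-incubated about 40 min with NPN (10 µM, 50 µL). Baseline read 8 min (ex 350/em 420 nm), then compound added to 20 µg/mL final and fluorescence followed every 2 min for 12 min. Water-treated control.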

COLISTIN
Ratio (Escherichia coli [1]): 32

CCCCCCCCN(CCCCCCCC)C(=O)[C@@H](N)C(C)O.Cl (some centres undefined)
MIC (Staphylococcus aureus [2]): 4 µg/mL
MIC (Enterococcus faecalis): 8 µg/mL
MIC (Escherichia coli [3]): 16 µg/mL
MIC (Salmonella enterica): 64 µg/mL
MIC (Staphylococcus aureus [4]): 8 µg/mL
MIC (Klebsiella pneumoniae [5]): 64 µg/mL
MIC (Enterobacteriaceae [6]): 64 µg/mL
HC50 at 1 h [7]: 268 µg/mL
MIC (Staphylococcus aureus [8]): 8 µg/mL
MIC (Staphylococcus aureus [9]): 4 µg/mL
MIC (Staphylococcus aureus [10]): 4 µg/mL
MIC (Staphylococcus aureus [11]): 4 µg/mL
MIC (Staphylococcus aureus [12]): 8 µg/mL
MIC (Staphylococcus aureus [13]): 8 µg/mL
MIC (Staphylococcus aureus [14]): 8 µg/mL
MIC (Staphylococcus aureus [15]): 8 µg/mL
MIC (Staphylococcus aureus [16]): 8 µg/mL
MIC (Staphylococcus aureus [17]): 8 µg/mL
MIC (Klebsiella pneumoniae [18]): 64 µg/mL
MIC (Klebsiella pneumoniae [19]): 64 µg/mL
MIC (Klebsiella pneumoniae [20]): 64 µg/mL
MIC (Klebsiella pneumoniae [21]): 64 µg/mL
MIC (Klebsiella pneumoniae [22]): 64 µg/mL
MIC (Klebsiella pneumoniae [23]): 64 µg/mL
MIC (Klebsiella pneumoniae [24]): 64 µg/mL
MIC (Klebsiella pneumoniae [25]): 64 µg/mL
MIC (Klebsiella pneumoniae [26]): 64 µg/mL
MIC (Klebsiella pneumoniae [27]): 64 µg/mL
MIC (Enterobacteriaceae [28]): > 64 µg/mL
MIC (Enterobacteriaceae [29]): > 64 µg/mL
MIC (Enterobacteriaceae [30]): 64 µg/mL
MIC (Enterobacteriaceae [31]): 64 µg/mL
MIC (Enterobacteriaceae [32]): 64 µg/mL
MIC (Enterobacteriaceae [33]): > 64 µg/mL
MIC (Enterobacteriaceae [34]): > 64 µg/mL
MIC (Enterobacteriaceae [35]): > 64 µg/mL
MIC (Enterobacteriaceae [36]): > 64 µg/mL
MIC (Enterobacteriaceae [37]): > 64 µg/mL
Activity (Staphylococcus aureus [38]): Active
Activity (Escherichia coli [39]): Active
Activity (Staphylococcus aureus [40]): Active
Activity (Escherichia coli [41]): Active
Activity (Escherichia coli [42]): Active
